In ChEMBL document CHEMBL4229380, “Arylureas derived from colchicine: Enhancement of colchicine oncogene downregulation activity” (Eur J Med Chem, 2018):

Tests used:
[1] = system: HeLa; assay: Antiproliferative activity against human HeLa cells after 2 days by MTT assay; type: functional, cell-based; settings: 48 h
In short: (§1)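 Cells (5×10^3 per well) in DMEM with 10% FBS, glucose, glutamine and antibiotics were exposed to serial dilutions (stocks in DMSO) for 2 days at 37 °C, 5% CO2. MTT was added for 3 h, formazan was dissolved in DMSO and absorbance read at 490 nm. Viability was taken as % of untreated cells. IC50 was read graphically from three independent experiments.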

[2] = system: HT-29; assay: Effect on VEGF gene expression in human HT-29 cells assessed as VEGF level at 5 nM after 48 hrs by RT-qPCR analysis; type: functional
In short: (§2)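 HT-29 cells at 70–80% confluence were seeded at 1.5×10^5 per well and left 24 h, then treated 48 h, with DMSO as control. Total RNA was extracted and VEGF-A, c-Myc and hTERT were quantified by TaqMan qPCR, normalized to β-actin and to living cell number. Results are % expression versus control, at least three measurements.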

[3] = system: MCF7; assay: Antiproliferative activity against human MCF7 cells after 2 days by MTT assay; type: functional, cell-based; settings: MCF7, 48 h; in short: as §1
[4] = system: HEK293; assay: Antiproliferative activity against human HEK293 cells after 2 days by MTT assay; type: cell-based; settings: HEK293, 48 h; in short: as §1
[5] = system: HT-29; assay: Antiproliferative activity against human HT-29 cells after 2 days by MTT assay; type: functional, cell-based; settings: HT-29, 48 h; in short: as §1
[6] = system: HT-29; assay: Effect on hTERT gene expression in human HT-29 cells assessed as hTERT level at 5 nM after 48 hrs by RT-qPCR analysis; type: functional; in short: as §2
[7] = system: HT-29; assay: Induction of apoptosis in human HT-29 cells assessed as necrotic cells at 5 nM after 48 hrs by Annexin V-FITC staining-based flow cytometric analysis (reference value: 2 +/- 6%); type: functional
[8] = system: HT-29; assay: Induction of apoptosis in human HT-29 cells assessed as apoptotic cells at 5 nM after 48 hrs by Annexin V-FITC staining-based flow cytometric analysis (reference value: 13 +/- 3%); type: functional
[9] = system: HT-29; assay: Effect on VEGFR2 protein expression in human HT-29 cells assessed as VEGFR2 level at 5 nM after 48 hrs by ELISA; type: functional
In short: (§3)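 HT-29 cells (1.5×10^5 per well, 24 h pre-culture) were treated 48 h and washed in PBS. They were lysed in Tris pH 7.4 buffer with detergents, phosphatase inhibitors, PMSF and protease inhibitors. Lysates were adjusted to 200 µg/mL protein (Bradford) and total c-Myc or VEGFR-2 was measured by sandwich ELISA kit. Values are % of DMSO control, ≥3 measurements.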

[10] = system: HT-29; assay: Effect on c-MYC gene expression in human HT-29 cells assessed as c-MYC level at 5 nM after 48 hrs by RT-qPCR analysis; type: functional; in short: as §2
[11] = system: HT-29; assay: Effect on c-MYC protein expression in human HT-29 cells assessed as c-MYC level at 5 nM after 48 hrs by ELISA; type: functional; in short: as §3
[12] = system: HT-29; assay: Effect on VEGF protein expression in human HT-29 cells assessed as secreted VEGF level in culture media at 5 nM after 48 hrs by ELISA
[13] = system: HT-29; assay: Induction of apoptosis in human HT-29 cells assessed as viable cells at 5 nM after 48 hrs by Annexin V-FITC staining-based flow cytometric analysis (reference value: 82 +/- 1%); type: functional; settings: HT-29, 48 h, read-out: Activity

**Q.** Which IC50 [1] does the source give for `COc1ccc(NC(=O)N[C@H]2CCc3cc(OC)c(OC)c(OC)c3-c3ccc(OC)c(=O)cc32)cc1` here?
**A.** Its IC50 is 6.5 nM.

**Q.** What about the Activity [2] of the same molecule?
**A.** Its Activity is 70%.

**Q.** And the IC50 [3]?
**A.** Its IC50 is 13 nM.

**Q.** And the IC50 [4]?
**A.** Its IC50 is 14 nM.

**Q.** And the IC50 [5]?
**A.** Its IC50 is 4 nM.

**Q.** What about the Activity [6] of the same molecule?
**A.** The Activity was 91%.

**Q.** And the Activity [7]?
**A.** Its Activity is 1%.

**Q.** What about the Activity [8] of the same molecule?
**A.** Its Activity is 35%.

**Q.** And the Activity [9]?
**A.** The Activity was 95%.

**Q.** What about the Activity [10] of the same molecule?
**A.** The Activity was 55%.

**Q.** And the Activity [11]?
**A.** The Activity was 61%.

**Q.** And the Activity [12]?
**A.** Its Activity is 44%.

**Q.** What about the viability at 0.005 µM [13] of the same molecule?
**A.** Its viability at 0.005 µM is 64%.

**Q.** Which results are given for `COc1cc2c(c(OC)c1OC)-c1ccc(OC)c(=O)cc1[C@@H](NC(=O)Nc1ccccc1F)CC2`?
**A.** IC50 [1]: 6 nM; IC50 [3]: 6 nM; IC50 [4]: 5 nM; IC50 [5]: 4.7 nM

**Q.** Which IC50 [1] does the source give for `COc1cc2c(c(OC)c1OC)-c1ccc(OC)c(=O)cc1[C@@H](NC(=O)Nc1ccccc1C#N)CC2` here?
**A.** Its IC50 is 10 nM.

**Q.** And the IC50 [3]?
**A.** The IC50 was 11 nM.

**Q.** What about the IC50 [4] of the same molecule?
**A.** The IC50 was 11 nM.

**Q.** What about the IC50 [5] of the same molecule?
**A.** The IC50 was 11 nM.

**Q.** For `COc1cc2c(c(OC)c1OC)-c1ccc(OC)c(=O)cc1[C@@H](NC(=O)Nc1ccc(F)cc1Cl)CC2`, which IC50 [1] is on record?
**A.** Its IC50 is 5 nM.

**Q.** What about the Activity [2] of the same molecule?
**A.** The Activity was 64%.

**Q.** And the IC50 [3]?
**A.** Its IC50 is 1.2 nM.

**Q.** What about the IC50 [4] of the same molecule?
**A.** Its IC50 is 1.7 nM.

**Q.** What about the IC50 [5] of the same molecule?
**A.** Its IC50 is 1.75 nM.

**Q.** What about the Activity [6] of the same molecule?
**A.** Its Activity is 80%.

**Q.** What about the Activity [7] of the same molecule?
**A.** The Activity was 1%.

**Q.** And the Activity [8]?
**A.** Its Activity is 53%.

**Q.** And the Activity [9]?
**A.** The Activity was 15%.

**Q.** And the Activity [10]?
**A.** Its Activity is 58%.

**Q.** And the Activity [11]?
**A.** Its Activity is 104%.

**Q.** What about the Activity [12] of the same molecule?
**A.** The Activity was 67%.

**Q.** And the viability at 0.005 µM [13]?
**A.** The viability at 0.005 µM was 46%.

**Q.** `COc1cc2c(c(OC)c1OC)-c1ccc(OC)c(=O)cc1[C@@H](NC(=O)Nc1ccc(Cl)cc1Cl)CC2` was tested. Which IC50 [1] did it give?
**A.** Its IC50 is 42 nM.

**Q.** What about the IC50 [3] of the same molecule?
**A.** Its IC50 is 24 nM.

**Q.** What about the IC50 [4] of the same molecule?
**A.** The IC50 was 32 nM.

**Q.** What about the IC50 [5] of the same molecule?
**A.** The IC50 was 31 nM.

**Q.** What does the source list for `COc1cc2c(c(OC)c1OC)-c1ccc(OC)c(=O)cc1[C@@H](NC(=O)Nc1ccc3ccccc3c1)CC2`?
**A.** IC50 [1]: 7 nM; IC50 [3]: 10 nM; IC50 [4]: 7 nM; IC50 [5]: 8 nM

**Q.** Which results are given for `COc1cc2c(c(OC)c1OC)-c1ccc(OC)c(=O)cc1[C@@H](NC(=O)Nc1c(C)cccc1C)CC2`?
**A.** IC50 [1]: 242 nM; IC50 [3]: 240 nM; IC50 [4]: 218 nM; IC50 [5]: 130 nM

**Q.** What does the source list for `COc1cc2c(c(OC)c1OC)-c1ccc(OC)c(=O)cc1[C@@H](NC(=O)Nc1c(Cl)cccc1Cl)CC2`?
**A.** IC50 [1]: 22 nM; IC50 [3]: 13 nM; IC50 [4]: 42 nM; IC50 [5]: 40 nM

**Q.** `COc1cc2c(c(OC)c1OC)-c1ccc(OC)c(=O)cc1[C@@H](NC(=O)Nc1ccc(F)cc1)CC2` was tested. Which IC50 [1] did it give?
**A.** The IC50 was 10 nM.

**Q.** What about the Activity [2] of the same molecule?
**A.** Its Activity is 59%.

**Q.** What about the IC50 [3] of the same molecule?
**A.** Its IC50 is 10 nM.

**Q.** And the IC50 [4]?
**A.** Its IC50 is 13 nM.

**Q.** What about the IC50 [5] of the same molecule?
**A.** The IC50 was 5 nM.

**Q.** And the Activity [6]?
**A.** Its Activity is 70%.

**Q.** What about the Activity [7] of the same molecule?
**A.** Its Activity is 2%.

**Q.** What about the Activity [8] of the same molecule?
**A.** Its Activity is 47%.

**Q.** What about the Activity [9] of the same molecule?
**A.** The Activity was 63%.

**Q.** And the Activity [10]?
**A.** Its Activity is 52%.

**Q.** And the Activity [11]?
**A.** The Activity was 105%.

**Q.** And the Activity [12]?
**A.** The Activity was 55%.

**Q.** What about the viability at 0.005 µM [13] of the same molecule?
**A.** The viability at 0.005 µM was 51%.

**Q.** Which IC50 [1] does the source give for `COc1cc2c(c(OC)c1OC)-c1ccc(OC)c(=O)cc1[C@@H](NC(=O)Nc1c(Cl)cc(F)cc1Cl)CC2` here?
**A.** The IC50 was 20 nM.

**Q.** And the IC50 [3]?
**A.** Its IC50 is 14 nM.

**Q.** And the IC50 [4]?
**A.** The IC50 was 92 nM.

**Q.** And the IC50 [5]?
**A.** The IC50 was 30 nM.
